Measurements from different studies.
Compare with care: the assays were run in different laboratories.
Effect on: metabolic stability
Host: human

With `COCC(=O)N1CCC[C@H](C(=O)NCc2nc(-c3ccc(F)cc3)cs2)C1` the microsomal CLint was 14 µL/min/mg (liver microsomes; 0.5 µM).
`O=c1c2ccc(OCc3ccc(C(F)(F)F)cc3)cc2[nH]c2cc(Cl)cc(F)c12` gave a microsomal CLint of 6.71 µL/min/mg (liver microsomes; 1 µM; pH 7.4).
With `CNS(=O)(=O)c1ccc(Nc2ncc(C(F)(F)F)c([C@H]3CC[C@@](C)(O)CC3)n2)c(C)c1` the scaled CLint was under 14 mL/min/kg (liver microsomes; 1 µM).
For `COCC(=O)N1CCC[C@H](C(=O)NCc2nc(-c3ccccc3)cs2)C1`, the scaled CLint was 29 mL/min/kg (hepatocytes; 0.5 µM).
With `Cc1cc(S(=O)(=O)NC2CC(N3CCN(CC4CCN(c5ccc(NC6CCC(=O)NC6=O)cc5C)CC4)CC3)C2)ccc1Nc1ncc(C(F)(F)F)c(N2CCC[C@](C)(O)C2)n1` (stereo partly drawn) the scaled CLint was 15 mL/min/kg (liver microsomes; 1 µM).
The hepatocyte CLint of `CNc1ccc(C(N)=O)cn1` is reported as 3 µL/min/10⁶ cells (hepatocytes; 1 µM; pH 7.4).
The microsomal CLint of `C[C@H]1[C@@H](C(=O)NCc2nc(-c3ccc(C#N)cc3)cs2)CCCN1C(=O)[C@H]1CCO1` is reported as 131 µL/min/mg (liver microsomes; 0.5 µM).
With `C[C@]1(O)CCCN(c2nc(Nc3ccc(S(=O)(=O)N[C@H]4CC[C@H](CN5CCN(c6ccc(C7CCC(=O)NC7=O)c(F)c6)CC5)CC4)cc3F)ncc2C(F)(F)F)C1` (stereo partly drawn) the scaled CLint was under 14 mL/min/kg (liver microsomes; 1 µM).
`CCN(CC)CCOc1ccc2c(=O)c3c([nH]c2c1)CCCC3` gave a microsomal CLint of 6.65 µL/min/mg (liver microsomes; 1 µM; pH 7.4).
The scaled CLint of `Cc1cc(S(=O)(=O)NC2CC(N3CCN(CC4CCN(c5cccc6c5n(C)c(=O)n6C5CCC(=O)NC5=O)CC4)C4(CC4)C3)C2)ccc1Nc1ncc(C(F)(F)F)c(N2CCC[C@](C)(O)C2)n1` (stereo partly drawn) is reported as 34 mL/min/kg (liver microsomes; 1 µM).
`CCOCC(=O)N1CCC[C@H](C(=O)NCc2nc(-c3ccc(C)nc3)cs2)C1` gave a scaled CLint of 33 mL/min/kg (hepatocytes; 0.5 µM).
With `CC(C)(C)OC(=O)N1CCC(Oc2ccc3c(=O)c4c(F)cc(Cl)cc4[nH]c3c2)C1` (stereo not drawn) the microsomal CLint was 17.3 µL/min/mg (liver microsomes; 1 µM; pH 7.4).
`CNS(=O)(=O)c1ccc(Nc2ncc(C(F)(F)F)c(N3CCC(C)(O)CC3)n2)c(C)c1` has a scaled CLint of 48 mL/min/kg (liver microsomes; 1 µM).
`CCONC(=O)N1CCC[C@H](C(=O)NCc2nc(-c3ccc(C#N)cc3)cs2)C1` gave a scaled CLint of 11 mL/min/kg (liver microsomes; 0.5 µM).
For `CCCCN(CCCC)CCCOc1ccc2c(=O)c3c([nH]c2c1)CCCC3`, the microsomal CLint was 91.8 µL/min/mg (liver microsomes; 1 µM; pH 7.4).
`C[C@H](O)c1cnc(NS(=O)(=O)c2ccc(Cl)c(Cl)c2)nc1` has a hepatocyte CLint of under 3 µL/min/10⁶ cells (hepatocytes; 1 µM).
The microsomal CLint of `CC(C)(N)COCC(=O)N1CCC[C@H](C(=O)NCc2nc(-c3ccc(C(F)(F)F)cc3)cs2)C1` is reported as under 3 µL/min/mg (liver microsomes; 0.5 µM).
`Cc1cc(S(=O)(=O)NC2CC(N3CCN(CC4CCN(c5cccc6c5n(C)c(=O)n6C5CCC(=O)NC5=O)CC4)CC3)C2)ccc1Nc1ncc(C(F)(F)F)c(N2CCC[C@](C)(O)C2)n1` (stereo partly drawn) has a scaled CLint of under 14 mL/min/kg (liver microsomes; 1 µM).
`COc1cc(-c2cc(C(C)=O)n3ccccc23)c(OC)cc1Cn1ccnc1` has a scaled CLint of 15.6 mL/min/kg (liver microsomes; pH 7.4).
With `O=c1c2ccc(OCc3ccc(OC(F)(F)F)cc3)cc2[nH]c2cc(Cl)cc(F)c12` the microsomal CLint was 14.9 µL/min/mg (liver microsomes; 1 µM; pH 7.4).
For `COCC(=O)N1CCC[C@H](C(=O)NCc2nc(-c3ccc(OC(F)(F)F)cc3)cs2)C1`, the microsomal CLint was 37 µL/min/mg (liver microsomes; 0.5 µM).
`O=c1c2c([nH]c3cc(OCc4ccc(OC(F)(F)F)cc4)ccc13)CCCC2` has a microsomal CLint of 36.5 µL/min/mg (liver microsomes; 1 µM; pH 7.4).
With `Cc1cc(S(=O)(=O)N[C@]2(C)C[C@H](N3CCN(CC4CCN(c5ccc6c(c5F)n(C)c(=O)n6C5CCC(=O)NC5=O)CC4)CC3)C2)ccc1Nc1ncc(C(F)(F)F)c(N2CCC[C@](C)(O)C2)n1` (stereo partly drawn) the scaled CLint was 251 mL/min/kg (liver microsomes; 1 µM).
With `O=c1c2ccc(Oc3ccc(OC(F)(F)F)cc3)cc2[nH]c2cc(Cl)c(F)cc12` the microsomal CLint was 5.07 µL/min/mg (liver microsomes; 1 µM; pH 7.4).
With `CNS(=O)(=O)c1ccc(Nc2ncc(C(F)(F)F)c(N3CCC[C@](C)(O)C3)n2)c(C)c1` the scaled CLint was 29 mL/min/kg (liver microsomes; 1 µM).
`N[C@H](COCC(=O)N1CCC[C@H](C(=O)NCc2nc(-c3ccc(C(F)(F)F)cc3)cs2)C1)c1ccccc1` gave a microsomal CLint of 80 µL/min/mg (liver microsomes; 0.5 µM).
`O=c1c2cccc(Oc3ccc(OC(F)(F)F)cc3)c2[nH]c2cc(Cl)cc(F)c12` gave a microsomal CLint of 6.75 µL/min/mg (liver microsomes; 1 µM; pH 7.4).
